Many of the other results were omitted from the sample, so hits are more common in it than they were.
XiGFP reactiv: activators of X-chromosome reactivation in mouse fibroblasts; XiGFP mouse fibroblasts, % GFP-positive cells imaging, 3 d; cells co-treated with 5-aza-dC sensitizer; scaled so ellipticine positive control = 100%; activation, % at 7.58 µM; 0.055% of 360,000 active;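 active = mean normalized replicate activation at least 10% and every replicate at or above 10%; inconclusive = only one of the two criteria met; inactive = mean below 10% and not all replicates reach 10%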;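 note: 0% = median of on-plate neutral control wells and 100% = ellipticine 6 µM median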
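System: 68-5-11 XiGFP fibroblast line; Timing: 3 days compound exposure; Compound dosing: one concentration, pinned; Benchmarks: positive control ellipticine, 6 µM final; Buffer or medium: DMEM containing 5-aza-dC.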
Myeloid diff 2: compounds promoting myeloid differentiation; calls only at 10 µM; ER-HoxA9 myeloid progenitors, lysozyme-GFP differentiation, flow cytometry; AID 624256; 1% of 360,000 active;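 active = normalized GFP-positive differentiation at or above the plate's own cutoff, the solvent-only control mean plus 3 SD; inconclusive = no clear call, values can overlap the other calls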;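 note: cells exposed to compound for four days before flow analysis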
ABCB6 inh 2: human ABCB6 transporter inhibition; K562-ABCB6 porphyrin accumulation, flow cytometry, 1 h; stronger effect = lower value; fluorescence ratio to DMSO, % at 10 µM; 0.19% of 360,000 active; AID 602162;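 active = fluorescence ratio to DMSO below 75%, the collection mean minus 3 SD; inconclusive = too few cells collected in the well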;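 note: signal is porphyrin accumulated inside mitochondria; 100% equals median channel fluorescence of DMSO control wells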
Target sequence (Q9NP58 whole entry, looked up): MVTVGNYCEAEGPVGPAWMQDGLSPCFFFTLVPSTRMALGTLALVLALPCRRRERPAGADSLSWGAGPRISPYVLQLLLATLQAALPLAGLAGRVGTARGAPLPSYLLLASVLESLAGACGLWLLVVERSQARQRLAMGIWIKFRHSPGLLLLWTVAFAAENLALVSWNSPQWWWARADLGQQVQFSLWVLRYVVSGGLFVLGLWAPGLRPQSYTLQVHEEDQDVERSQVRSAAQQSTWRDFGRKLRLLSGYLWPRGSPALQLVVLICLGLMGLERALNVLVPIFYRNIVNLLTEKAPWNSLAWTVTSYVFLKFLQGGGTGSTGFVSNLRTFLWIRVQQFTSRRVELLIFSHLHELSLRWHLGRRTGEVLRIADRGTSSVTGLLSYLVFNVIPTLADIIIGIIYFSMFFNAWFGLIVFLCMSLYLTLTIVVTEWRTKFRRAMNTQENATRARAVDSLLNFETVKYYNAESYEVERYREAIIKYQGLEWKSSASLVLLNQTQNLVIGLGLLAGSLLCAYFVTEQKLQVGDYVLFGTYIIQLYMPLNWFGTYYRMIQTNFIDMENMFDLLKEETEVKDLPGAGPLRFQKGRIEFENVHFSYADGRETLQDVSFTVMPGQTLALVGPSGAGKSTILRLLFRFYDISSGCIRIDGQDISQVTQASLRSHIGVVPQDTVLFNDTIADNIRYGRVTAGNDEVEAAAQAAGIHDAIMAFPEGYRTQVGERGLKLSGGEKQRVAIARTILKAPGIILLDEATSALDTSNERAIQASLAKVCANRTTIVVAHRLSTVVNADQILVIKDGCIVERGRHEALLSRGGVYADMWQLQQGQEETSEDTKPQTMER
* = called active by the depositor; i = inactive; ? = inconclusive; · = no result given; + = active, no number.

SMILES | XiGFP reactiv | Myeloid diff 2 | ABCB6 inh 2
O=C(Nc1cccc(Cl)c1)N[C@@H]1CC[C@H](CCn2cc(Cc3ccccc3)nn2)O[C@@H]1CO | 0.3 | · | ·
COCCNc1nc(NCc2ccc(NC(C)=O)cc2)c2sc(-c3ccccc3)cc2n1 | -0.1 | ? | 95.0
CC(=O)C1=C(O)C(=O)N(CCCn2ccnc2)C1c1ccc(Br)cc1 (stereo not given) | 0.0 | + | 192.0
O=C(COc1ccc(Cl)cc1)Nc1cccc(S(=O)(=O)NC2=NCCCCC2)c1 | 0.0 | i | 97.0
C=CCn1nnnc1SCC(=O)Nc1cccc(C(F)(F)F)c1 | 0.1 | + | 105.0
O=C(N/N=C\c1c(O)ccc2ccccc12)c1ccc(S(=O)(=O)N2CCCCC2)cc1 | 48.2* | + | 181.0
CCC(=O)Nc1ccc2c(c1)OC[C@H](C)N(Cc1cccnc1)C[C@H](C)[C@H](OC)CN(C)C2=O | 0.0 | · | ·
O=C(/C=C/c1ccc([N+](=O)[O-])s1)N1CCCCC1 | -0.1 | ? | 97.0
O=C(CCS(=O)(=O)c1ccccc1)Nc1nc(-c2cccs2)cs1 | -0.1 | + | 95.0
O=C(COC(=O)c1ccccc1NC(=O)c1ccco1)NC1CC1 | -0.1 | i | 90.0
COc1cccc(-c2cnc3c(NC=O)cc(-c4cc(OC)c(OC)c(OC)c4)cn23)c1 | 0.3 | + | 94.0
C[C@@H]1CN([C@@H](C)CO)S(=O)(=O)c2ccc(C#C[C@@H](C)O)cc2O[C@H]1CN(C)C(=O)c1ccccc1 | 0.2 | · | ·
c1ccc(N2CCN(Cc3nc4ccccc4[nH]3)CC2)nc1 | 0.3 | + | 104.0
Nc1ncnc2c1ncn2[C@@H]1O[C@H](CO)[C@@H](O)[C@H]1O | 0.0 | + | 89.0
CC1(C(=O)NS(=O)(=O)c2ccccc2Cl)CCN1C(=O)Cc1ccccc1 (stereo not given) | 0.5 | i | 99.0
Cc1onc(-c2c(Cl)cccc2Cl)c1NC(=O)NNc1c(Cl)cncc1Cl | -0.2 | i | 95.0
COCCNC(=O)[C@H]1[C@H](CO)[C@H]2Cn3c(cccc3=O)[C@@H]1N2Cc1cccc(Cl)c1 | 0.3 | · | ·
O=[N+]([O-])c1ccc(/C=C/C2=NN(c3ccccc3)C(c3ccco3)C2)cc1 (stereo not given) | 89.0* | + | ·
Cc1cccc(S(=O)(=O)N2CC[C@@H]3[C@@H](CO)Nc4ccc(C#Cc5cccnc5)cc4[C@@H]32)c1 | 0.1 | · | ·
CC(C)C[C@H]1CNC(=S)N1C[C@H]1CCCN1C[C@H](Cc1ccccc1)N1C[C@H](Cc2ccc(O)cc2)N(CC2CCCCC2)C1=S | -0.1 | + | 94.0
CCOC(=O)/C(=C/C=C1\Sc2cc(C)c(C)cc2N1CC)C(C)=O | 16.6* | + | 130.0
CC(C)(C)OC(=O)[C@H](CCCCN)NC(=O)c1[nH]cnc1C(=O)N[C@@H](Cc1ccccc1)C(=O)OCc1ccccc1 | · | + | 99.0
C[C@H](CO)N1C[C@H](C)[C@@H](CN(C)C(=O)C2CCC2)Oc2cc(-c3cncnc3)ccc2S1(=O)=O | -0.2 | · | ·
O=C(N/N=C/c1ccncc1)c1cc2ccccc2cc1O | 0.0 | i | 104.0
O=[N+]([O-])c1ccc(NN=Cc2ccccc2O)nc1 | 1.6 | ? | 109.0
SMILES | XiGFP reactiv | Myeloid diff 2 | ABCB6 inh 2
Cc1ccc(S(=O)(=O)Nc2ccc3c(c2)C(=O)N([C@@H](C)CO)C[C@@H](C)[C@H](CN(C)S(=O)(=O)c2cn(C)cn2)OCCCC[C@@H](C)O3)cc1 | 0.1 | · | ·
COc1ccc(/C=C/C(=O)NC(C)(C)C)cc1S(=O)(=O)N1CCOCC1 | 0.0 | i | 105.0
CN1C(=O)c2cc(NC(=O)c3cccc(F)c3)ccc2OC[C@@H]2O[C@H](CC(=O)NCc3ccccc3)CC[C@@H]21 | 0.2 | · | ·
CN1C(=O)c2cc(NC(=O)Nc3cccc(Cl)c3)ccc2OC[C@@H]2O[C@@H](CC(=O)NCCc3ccncc3)CC[C@@H]21 | 0.2 | · | ·
Nc1ccc2c(c1)Cc1cc(N)c(Cl)cc1-2 | 0.1 | i | 99.0
CCCN1CCC(=O)N([C@H](CSc2ccc(Br)cc2)Cc2ccccc2)CC1 | 0.2 | + | 100.0
CCOc1ccc(OCc2ccc(C(=O)NC(C)(C)C)o2)cc1 | 0.0 | i | 92.0
COc1cc(NC(=O)c2ccc(Br)cc2)ccc1NC(=O)c1cc2ccccc2o1 | 0.3 | i | 93.0
CC(C)C#Cc1ccc2c(c1)O[C@H](CN(C)S(=O)(=O)c1cn(C)cn1)[C@@H](C)CN([C@H](C)CO)S2(=O)=O | 0.1 | · | ·
COCCCNCCCOc1ccc(C)cc1Br | -0.2 | + | 99.0
N#Cc1c(N)n(CCNC(=O)c2ccc(Cl)cc2)c2nc3ccccc3nc12 | · | i | 98.0
Cc1nnc(N2C(=O)C(O)=C(C(=O)c3ccco3)C2c2ccc(C(C)(C)C)cc2)s1 (stereo not given) | · | + | 124.0
O=S(=O)(NCC[C@@H]1CC[C@H](NS(=O)(=O)c2cccc(Cl)c2)[C@H](CO)O1)c1cccc(F)c1 | 0.1 | · | ·
O=C(CN1CCCCC1)Nc1nnc(-c2ccccc2)s1 | · | i | 101.0
COc1ccc(NC(=O)N(C)C[C@H]2OCCCC[C@H](C)Oc3ccc(NS(=O)(=O)c4ccccc4)cc3C(=O)N([C@@H](C)CO)C[C@H]2C)cc1 | 0.2 | · | ·
C[C@H](CO)N1C[C@H](C)[C@H](CN(C)C(=O)Cc2ccncc2)Oc2cc(C#CC3CC3)ccc2S1(=O)=O | 0.0 | · | ·
COc1ccc(NC(=O)Nc2ccc3c(c2)CC(=O)N([C@H](C)CO)C[C@H](C)[C@@H](CN(C)CC2CC2)O3)cc1 | -0.8 | · | ·
CN1CCc2c(sc3c2C(=O)NC(c2ccco2)N3)C1 (stereo not given) | · | i | 103.0
CN(C)C(=O)COC(=O)c1ccccc1NC(=O)c1ccco1 | 0.0 | + | 798.0
O=C(NCc1ccc(F)cc1)c1cccc2c1C(=O)c1ccc(N3CCC(Cc4ccccc4)CC3)cc1S2(=O)=O | 0.0 | + | 242.0
O=C(Nc1ccccc1Cl)C1CCCN(S(=O)(=O)c2cccc3cccnc23)C1 (stereo not given) | 0.1 | ? | 98.0
CCCNC(=O)[C@@H]1[C@@H](CO)[C@@H]2Cn3c(ccc(/C=C/c4ccccc4)c3=O)[C@@H]2N1CC | -0.1 | · | ·
O=C(CN1CCOCC1)N1CCCCN2[C@H](C1)[C@H](c1ccc(C#Cc3ccccc3F)cc1)[C@@H]2CO | 0.2 | · | ·
CCCNC(=O)N[C@H]1C=C[C@H](CC(=O)N2CCN(C)CC2)O[C@@H]1CO | 0.0 | · | ·
O=C1CC(Cc2ccc(Cl)cc2)C(=O)N1c1ccncc1 (stereo not given) | · | i | 93.0
SMILES | XiGFP reactiv | Myeloid diff 2 | ABCB6 inh 2
O=C(C[C@@H]1C=C[C@@H](NS(=O)(=O)c2ccc(F)cc2)[C@@H](CO)O1)NC1CCC1 | -0.2 | · | ·
Oc1ccccc1CC=NC1CCCCC1 | 0.1 | + | 145.0
CCCc1c(Cc2cccc(F)c2)ncn1Cc1cccc(-c2ccccc2)c1 | 0.0 | + | ·
O=C(CNc1cccc2ccccc12)N/N=C/c1ccc([N+](=O)[O-])o1 | 0.0 | i | 107.0
c1ccc2sc(NC3=NCN(C4CCCCC4)CN3)nc2c1 | · | i | 95.0
CCOc1ccc(CCN2C(=S)N([C@@H](Cc3ccc(O)cc3)CN3CCC[C@@H]3CN3C(=S)NC[C@@H]3CC(C)C)C[C@@H]2Cc2ccc(O)cc2)cc1 | -0.1 | + | 98.0
